Rows were chosen to be rich in hits. Some 2.3% of all compounds tested hit in one or more screens of this group.
TRPC4 act – activators of mouse TRPC4 channel; Q9QUQ5; HEK293 TRPC4beta/mu-opioid, Fluo4 calcium fluorescence; active compounds read high; B-score at 10 µM; 310,000 compounds, 0.49% hits;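 active means B-score above 5 SD of library B-scores, and initial fluorescence ratio not above library mean plus 5 SD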;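 further: positive B-score marks a calcium rise read as TRPC4 activation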
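Assay system – TRPC4beta and mu-opioid receptor HEK293 stable cells · Measured by – Fluo4 fluorescence, kinetic · Schedule – dye loading 45 min room temperature, 110 s kinetic read · Read-out – B-scored integrated calcium fluorescence ratio · Controls – buffer and maximal DAMGO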
TRPC6 activator – mouse TRPC6 channel activation | Q61143 | 310,000 compounds, 0.13% hits | HEK293-TRPC6 membrane potential dye fluorescence; active compounds read high | B-score at 10 µM;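 active means B-score of the integrated fluorescence ratio above library mean plus 3 SD, and starting fluorescence ratio within library mean plus 5 SD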;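 further: higher score means more depolarization so channel activation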
Target sequence (Q61143 whole entry, looked up): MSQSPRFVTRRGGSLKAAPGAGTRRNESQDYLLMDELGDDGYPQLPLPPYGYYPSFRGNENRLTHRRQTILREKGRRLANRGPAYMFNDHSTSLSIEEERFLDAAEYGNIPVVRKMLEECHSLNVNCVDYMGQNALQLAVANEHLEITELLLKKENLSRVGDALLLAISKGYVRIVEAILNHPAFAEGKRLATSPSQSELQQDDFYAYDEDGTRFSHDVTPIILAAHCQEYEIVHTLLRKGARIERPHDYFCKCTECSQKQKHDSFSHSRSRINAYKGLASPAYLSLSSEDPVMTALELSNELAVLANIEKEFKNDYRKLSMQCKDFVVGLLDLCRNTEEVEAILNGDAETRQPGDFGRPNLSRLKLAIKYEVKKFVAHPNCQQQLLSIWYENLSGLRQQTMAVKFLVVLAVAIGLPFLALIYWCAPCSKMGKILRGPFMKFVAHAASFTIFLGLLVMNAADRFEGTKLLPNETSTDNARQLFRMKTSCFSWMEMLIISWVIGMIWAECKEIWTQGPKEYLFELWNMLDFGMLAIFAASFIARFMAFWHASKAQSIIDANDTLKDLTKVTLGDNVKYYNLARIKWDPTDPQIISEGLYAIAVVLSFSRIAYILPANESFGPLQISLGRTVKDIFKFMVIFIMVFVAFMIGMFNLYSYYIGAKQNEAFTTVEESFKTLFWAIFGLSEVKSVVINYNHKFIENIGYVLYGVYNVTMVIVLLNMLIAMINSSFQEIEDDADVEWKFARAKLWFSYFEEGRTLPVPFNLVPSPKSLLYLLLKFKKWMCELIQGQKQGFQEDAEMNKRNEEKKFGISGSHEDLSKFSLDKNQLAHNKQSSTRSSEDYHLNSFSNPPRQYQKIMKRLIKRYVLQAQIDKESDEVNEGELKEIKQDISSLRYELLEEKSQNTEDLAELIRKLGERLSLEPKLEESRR
TRPC4 PAM – allosteric potentiators of mouse TRPC4 channel. 310,000 compounds, 0.42% hits. Q9QUQ5. AID 2227. B-score at 10 µM. HEK293 TRPC4beta/mu-opioid, DAMGO EC20, Fluo-4 Ca2+ flux; active compounds read high;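 active means B-score of calcium response area above 5 SD of library B-scores, with initial fluorescence ratio within 5 SD of library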;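 further: B-score of integrated fluorescence ratio over time as area under calcium response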
TRPC6 inh – blocks the mouse TRPC6 cation channel | Q61143 | HEK293-TRPC6, membrane potential dye, ACh-evoked depolarization; active compounds read low | B-score at 10 µM | 310,000 compounds, 1.1% hits | AID 2553;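 active means B-score under library mean minus 3 SD, initial fluorescence not abnormally high, positive integrated signal ratio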;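 further: B-score derived from integrated fluorescence ratio over the kinetic read; more negative B-score means stronger inhibition of depolarization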
TRPC4 block – TRPC4 (mouse) channel inhibition; Q9QUQ5; HEK293 TRPC4beta/mu-opioid, DAMGO-evoked Fluo4 calcium flux; active compounds read low; B-score at 10 µM; 300,000 compounds, 0.39% hits; AID 2247;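 active means B-score over 3 SD under the library average, no early fluorescence shift, positive overall ratio signal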
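Material: HEK293 cells with stable TRPC4beta plus mu-opioid receptor expression / Probe or stimulus: DAMGO in two steps, submaximal then maximal / Compound: single concentration per test compound / Technique: kinetic Fluo4 fluorescence imaging of calcium influx / Read-out: per-well B score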
* = called active by the depositor; i = inactive; . = no result given.

SMILES | TRPC4 act | TRPC6 activator | TRPC4 PAM | TRPC6 inh | TRPC4 block
CC(=O)Nc1ccc(S(=O)(=O)N2CCC(N3CCCCC3)CC2)cc1 | i | i | i | i | i
Cc1ccc(S(=O)(=O)/N=C2\C=C(Nc3cccc(C(=O)O)c3)C(=O)c3ccccc32)cc1 | i | i | i | i | i
C/C(CC(=O)NC1CCCC1)=N\NC(=O)Cc1csc(N)n1 | i | i | i | i | i
CC1(C)CC(NCCN2CCN(C3=CC(=C(C#N)C#N)CC(C)(C)C3)CC2)=CC(=C(C#N)C#N)C1 | 55* | i | i | i | .
CCOC(=O)C1(CCc2ccccc2)CCN(Cc2c(O)cccc2OC)CC1 | 79* | i | i | i | i
O=C(COc1ccc(S(=O)(=O)NC2CCCCC2)cc1)NC1CC1 | i | i | i | i | i
CC(Oc1ccc2c3c(c(=O)oc2c1)CCC3)C(=O)NCc1ccccn1 (centres undefined) | i | i | i | i | i
CN(C)CCN(C(=O)c1ccc2c(c1)CCCC2)c1nc2cc3c(cc2s1)OCCO3 | i | i | i | i | i
CCc1ccc(Nc2n[n+](-c3ccccc3)c(/C=C/c3ccccc3)s2)cc1 | i | i | 15* | i | i
Cc1c2ccccc2nc2c(F)c(N(C)C)c(F)c(F)c12 | i | i | i | i | i
Cc1ccc2c(c1)N(C(=O)CCC(=O)NCC(C)c1ccccc1)CC(C)O2 (centres undefined) | i | i | i | i | i
COc1ccccc1N1CCN(C(=O)c2sc3nc(C)nc(N4CCN(c5ccccn5)CC4)c3c2C)CC1 | i | i | i | i | -7*
CC(C)=CCc1cc2c(=O)c3c(O)c4c(cc3oc2c(O)c1O)OC(C)C4(C)C (centres undefined) | i | i | i | i | i
COc1ccc(Cl)c2sc(N(CCN(C)C)C(=O)CCS(=O)(=O)c3ccc(C)cc3)nc12 | i | i | 23* | i | i
CN(C)S(=O)(=O)N1CCN(c2ccc([N+](=O)[O-])c(NC3CC3)c2)CC1 | i | i | 10* | i | i
Cc1ccc(N(CC(O)CN2CCOCC2)S(=O)(=O)c2ccc([N+](=O)[O-])cc2)cc1 (centres undefined) | i | i | i | i | i
CCn1c(=O)c(C(=O)NNC(=O)c2ccccc2F)c(O)c2ccccc21 | 114* | i | i | i | i
Cc1ccc2nc(C(=O)N3CCc4c([nH]c5ccccc45)C3c3ccccn3)cn2c1 (centres undefined) | 81* | i | i | i | i
CC(C)[C@H](NC(=O)c1c(F)cccc1F)C(=O)Nc1cccc(Br)c1 | i | i | i | i | i
Cc1ccccc1OC(C)C(=O)N1CCN(c2ccccn2)CC1 (centres undefined) | i | i | i | i | i
COc1ccc(-c2noc(N3CCC(C(=O)NCCCN4CCCCC4)CC3)n2)cc1 | i | i | i | i | i
Cc1ccc2[nH]c(C(=O)NCCN3CCCC3)cc2c1 | 56* | i | i | i | i
CCCN(CCC)CCNC(=O)c1cc2c(=O)n(C)c3ccccc3c2n1C | i | i | 13* | i | i
O=C(Cc1ccc(F)cc1)NCc1cccnc1 | i | i | i | i | i
COc1c2c(cc3c1C(CC(O)Cc1ccccc1)N(C)CC3)OCO2 (centres undefined) | 96* | i | i | i | i
SMILES | TRPC4 act | TRPC6 activator | TRPC4 PAM | TRPC6 inh | TRPC4 block
C/C(=C\c1cccc(Cl)c1Cl)C(=O)c1c(C)cc(C)[nH]c1=O | i | i | 19* | i | i
CCN(CC(=O)Nc1ccc(NC(C)=O)cc1)C(=O)c1cccc(S(=O)(=O)N2CCCC2)c1 | i | i | i | i | i
O=C(Cc1cccc(F)c1F)NC1CCCN(Cc2ccc(Cl)cc2)C1 (centres undefined) | 106* | i | i | i | i
OCC1(CCc2ccccc2)CCN(Cc2cccn2-c2cccnc2)CC1 | 57* | i | i | i | i
O=C(NNC(=O)C1CC1)c1ccccc1[N+](=O)[O-] | i | i | i | i | i
Cc1ccc(C)c2nc(Cl)c(C3NC(=O)c4ccccc4N3)cc12 (centres undefined) | i | i | 15* | i | i
O=C(NNC(=S)NC(=O)c1ccccc1[N+](=O)[O-])c1ccccc1[N+](=O)[O-] | i | i | i | i | i
CCCc1[nH]nc2c1C(Cc1ccccc1)C(C#N)=C(N)O2 (centres undefined) | i | i | i | i | i
CN1CCc2c(C#N)c(N3CCOCC3)nc(NCC3CCCO3)c2C1 (centres undefined) | i | i | i | i | i
CCCCCCCn1ccc(=N)cc1 | i | i | i | i | i
CCOC(=O)CSc1nc2c(sc(=S)n2Cc2ccco2)c(=O)n1-c1ccccc1 | i | i | i | i | -6*
COc1ccccc1N1CCN(C2CCCCC2NS(=O)(=O)c2ccc(Cl)cc2)CC1 (centres undefined) | i | i | i | i | i
CCCN(CCC)CCNC(=S)Nc1ccc2nc3n(c(=O)c2c1)CCCCC3 | 88* | i | i | i | i
Cn1c2ccccc2c(=O)c2c(=O)n(-c3ccccc3)c(-c3ccc(C(C)(C)C)cc3)nc21 | i | i | 21* | i | i
Cc1ccc(SC[C@H](Cc2ccccc2)N2CCN(C)CCC2=O)cc1 | 81* | i | i | i | .
Clc1ccc(OCCCNCc2ccccc2)c2ccccc12 | 56* | i | i | i | i
Cc1[nH]c2ccccc2c1C(c1ccncc1)N1CCN(c2ccccn2)CC1 (centres undefined) | 49* | i | i | i | i
CSCCC(=O)N1CCCC(N2CCN(c3cccc(C(F)(F)F)c3)CC2)C1 (centres undefined) | i | i | i | i | i
N#CCCn1cc(C(=O)Nc2ccc(C(=O)O)cc2)c(-c2cccc(Br)c2)n1 | 70* | i | i | i | i
COc1ccc(C(=O)NNC(=O)c2ccc(C(C)(C)C)cc2)cc1 | i | i | i | i | i
COCCNc1c2c(nc3c(-c4ccccc4)c(C)nn13)CCCC2 | i | i | i | i | i
CCN(CC)CCN1C(=O)C2C(C(=O)Nc3ccc(C(C)C)cc3)C3C=CC2(O3)C1C(=O)NC1CCCCC1 (centres undefined) | 63* | i | i | i | -6*
CC(C)c1ccc(CN(C)CC(O)c2ccccc2)cc1 (centres undefined) | i | i | i | i | i
COc1ccc(NCc2ccc(OC)c(Cn3ccnc3)c2)c(OC)c1 | i | i | i | i | i

Compound activity as filed in PubChem.
